Assay outcomes as filed in PubChem BioAssay.
Rows were chosen to be rich in hits. Some 3.9% of all compounds tested hit in one or more screens of this group.
HSP90 inh = inhibitors of HSP90 luciferase refolding in rabbit reticulocyte lysate | luciferase refolding luminescence, 3 h | inhibition, % at 5.6 µM | 290,000 compounds, 0.91% hits | AID 1789;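 active = inhibition above the screen-wide mean plus 3 SD, computed separately per campaign, cut at about 16% in these data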;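 note: inhibitors lower the luminescence because luciferase stays unfolded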
HCV core dimer = blocks dimerization of HCV core protein. TR-FRET GST/Flag-core106 dimerization, 1536-well. inhibition, % at 5 µM. 300,000 compounds, 0.33% hits;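 active = inhibition above the mean of all tested compounds plus 3 SD, set per screening campaign, cut at about 45% in these data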
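System – GST-tagged and Flag-tagged HCV core protein residues 1-106 · Repeats – one well for each compound · Technique – TR-FRET 671 and 617 nm emission · Doses – one concentration, 5 µM, in 0.5% DMSO · Times – 4 h, 22.5 °C incubation · Also added – Eu donor and XL665 acceptor anti-tag antibodies · Measure – percent inhibition of core106 dimerization signal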
HSF1 activator = increases HSF-1 driven luciferase reporter signal; NIH3T3-HGL HSF-1 luciferase reporter, MG132, 8 h; 100% = twice DMSO control signal; activation, % at 9 µM; 300,000 compounds, 1.7% hits;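 active = mean replicate activation of at least 50% with a set share of replicates each reaching 50%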
HSF1 inhib = HSF1 inhibition. NIH3T3-HGL HSE-luciferase, MG132-induced, luminescence 8 h; active compounds read low. activity change, negative = inhibition, % at 7.5 µM (by protocol). 300,000 compounds, 0.77% hits. AID 2098;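 active = more than half of replicate wells show activity change below -50%, luminescence cut by over half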;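 note: luciferase reports HSF-1 transcriptional activity via heat shock element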
NS3 helicase inh = HCV NS3 helicase inhibition. inhibition, % at 10.9 µM. AID 1800. 290,000 compounds, 0.56% hits. NS3 helicase DNA unwinding, Cy5 molecular beacon fluorescence;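 active = inhibition above the mean of all tested compounds plus 3 SD, set per campaign, cut at about 35% in these data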
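Assay system – hepatitis C virus NS3 helicase domain fragment enzyme · Buffer or medium – MOPS pH 6.5, MgCl2, DTT, Tween20, BSA · Reagent – Cy5/quencher beacon DNA duplex and ATP to start · Compound – single 10.9 µM dose · Timing – 1 h at 25 °C · Technique – Cy5 beacon fluorescence read at start and 1 h · Measure – % inhibition of unwinding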
FID counter = displaces DNA intercalator in HCV helicase counter-screen; DNA fluorescent intercalator displacement, fluorescence; inhibition, % at 7.9 µM; 290,000 compounds, 0.17% hits; AID 1845; in the data active = inhibition above about 37%;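 note: higher means more ethidium bromide displaced from hairpin DNA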
A number is an active result.

O=C1c2ccccc2-c2nnc(-c3ccc(F)cc3)cc21 was read as HSP90 inh inactive, HCV core dimer inactive, HSF1 activator inactive, HSF1 inhib inactive, NS3 helicase inh inactive and FID counter inactive.
COc1cccc(OCc2cc(C(=O)N(C)CCOc3ccc(C)cc3)no2)c1 was read as HSP90 inh inactive, HCV core dimer inactive, HSF1 activator 57.1, HSF1 inhib inactive, NS3 helicase inh inactive and FID counter inactive.
Screening O=C(O)c1ccccc1OCc1ccccc1Br returned HSP90 inh inactive, HCV core dimer inactive, HSF1 activator inactive, HSF1 inhib inactive, NS3 helicase inh inactive and FID counter inactive.
For CC(=O)Nc1ccc2c(c1)CCc1ccccc1-2 the results were HSP90 inh inactive, HCV core dimer inactive, HSF1 activator inactive, HSF1 inhib inactive, NS3 helicase inh inactive and FID counter inactive.
For O=C(c1cccc(Cl)c1)N1CCCC(C(=O)N2CCN(c3ccccc3)CC2)C1 (centres undefined) the results were HSP90 inh inactive, HCV core dimer inactive, HSF1 activator inactive, HSF1 inhib inactive, NS3 helicase inh inactive and FID counter inactive.
O=C(CCCl)Nc1nc2c(s1)CCc1ccccc1-2 was read as HSP90 inh inactive, HCV core dimer inactive, HSF1 activator 175, HSF1 inhib inactive, NS3 helicase inh inactive and FID counter inactive.
Screening COc1cc(C(c2c(C)[nH][nH]c2=O)c2c(C)[nH][nH]c2=O)ccc1OCc1ccc([N+](=O)[O-])cc1 returned HSP90 inh inactive, HCV core dimer inactive, HSF1 activator 205, HSF1 inhib inactive, NS3 helicase inh inactive and FID counter inactive.
For CCOc1ccc(NCc2cccn2-c2nnc(N3CCC(C(=O)NCCCN4CC(C)CC(C)C4)CC3)s2)cc1 (centres undefined) the results were HSP90 inh inactive, HCV core dimer inactive, HSF1 activator inactive, HSF1 inhib inactive, NS3 helicase inh inactive and FID counter 38.
`Cc1cc(NC(=O)CSc2nc3c(cc2C#N)CCC3)no1` gave HSP90 inh inactive, HCV core dimer inactive, HSF1 activator 84, HSF1 inhib inactive, NS3 helicase inh inactive and FID counter inactive.
For Cn1ccc(C(=O)N/N=C/c2ccncc2)n1 the results were HSP90 inh inactive, HSF1 activator 78, HSF1 inhib inactive, NS3 helicase inh inactive and FID counter inactive.
For COc1ccc(OC)c(C(=O)c2ccc(C(=O)Nc3ccc4ccccc4c3)cc2)c1 the results were HSP90 inh inactive, HCV core dimer inactive, HSF1 activator inactive, HSF1 inhib inactive, NS3 helicase inh inactive and FID counter inactive.
CCOC(=O)C1=C(Nc2ccc(OC)cc2)OCC1=O was read as HSP90 inh inactive, HCV core dimer inactive, HSF1 activator inactive, HSF1 inhib inactive, NS3 helicase inh inactive and FID counter inactive.
For CCOc1ccc2nc(SCC(=O)c3cccs3)sc2c1 the results were HSP90 inh inactive, HCV core dimer inactive, HSF1 activator 61, HSF1 inhib inactive, NS3 helicase inh inactive and FID counter inactive.
For CC1(C)CC(=O)C(C2C3=C(CC(C)(C)CC3=O)OC3=C2C(=O)CC(C)(C)C3)=C(O)C1 the results were HSP90 inh inactive, HCV core dimer inactive, HSF1 activator 67, HSF1 inhib inactive, NS3 helicase inh inactive and FID counter inactive.
Screening Cc1oc(=O)c(NC(=O)c2ccc(Cl)cc2)cc1C(=O)c1ccccc1 returned HSP90 inh inactive, HCV core dimer inactive, HSF1 activator 83, HSF1 inhib inactive, NS3 helicase inh inactive and FID counter inactive.
For Cc1ccnc2nc(C(=O)Nc3ccc4c(c3)OCO4)nn12 the results were HSP90 inh inactive, HCV core dimer inactive, HSF1 activator inactive, HSF1 inhib inactive, NS3 helicase inh inactive and FID counter inactive.
Screening CC(C)=CC(=O)OCC(=O)NC1CCCc2ccccc21 (centres undefined) returned HSP90 inh inactive, HCV core dimer inactive, HSF1 activator inactive, HSF1 inhib inactive, NS3 helicase inh inactive and FID counter inactive.
`Cc1nc(NC(=O)CN2CCN(c3ccccc3F)CC2)sc1C(=O)N(C)C` gave HSP90 inh 16, HCV core dimer inactive, HSF1 activator inactive, HSF1 inhib inactive, NS3 helicase inh inactive and FID counter inactive.
Screening O=C(CSc1ccc(Cl)cc1)Nc1cccc(NC(=O)c2ccco2)c1 returned HSP90 inh inactive, HCV core dimer inactive, HSF1 activator inactive, HSF1 inhib inactive, NS3 helicase inh inactive and FID counter inactive.
Cc1ccc(-c2csc3nc(CSc4nnc(-c5ccc(Cl)cc5)n4C)[nH]c(=O)c23)cc1 was read as HSP90 inh inactive, HCV core dimer inactive, HSF1 activator inactive, HSF1 inhib inactive, NS3 helicase inh inactive and FID counter inactive.
Screening CCOc1nc(SC(C(C)=O)C(=O)Nc2ccccc2)nc(N(C)C)n1 (centres undefined) returned HSP90 inh inactive, HCV core dimer inactive, HSF1 activator 56, HSF1 inhib inactive, NS3 helicase inh inactive and FID counter inactive.
CCN1CC2([N+](=O)[O-])C=CC(=O)C([N+](=O)[O-])(C1)C2CC(=O)c1ccccc1 (centres undefined) was read as HSP90 inh inactive, HCV core dimer 54, HSF1 activator inactive, HSF1 inhib inconclusive, NS3 helicase inh inactive and FID counter inactive.
`COc1ccc(CNC(=O)c2sc(=S)n(-c3ccccc3)c2N)cc1` gave HSP90 inh inactive, HCV core dimer inactive, HSF1 activator inactive, HSF1 inhib -67, NS3 helicase inh inactive and FID counter inactive.
Cc1ccc(CSc2ncn(-c3ccccc3)n2)cc1 was read as HSP90 inh inactive, HCV core dimer inactive, HSF1 activator inactive, HSF1 inhib inactive, NS3 helicase inh inactive and FID counter inactive.
CC1CCc2c(sc(NC(=O)c3ccc(Cn4cc([N+](=O)[O-])cn4)o3)c2C#N)C1 (centres undefined) was read as HSP90 inh inactive, HCV core dimer 85, HSF1 activator inactive, HSF1 inhib inactive, NS3 helicase inh inactive and FID counter inactive.
O=C(c1ccc(CSc2nc3ccncc3[nH]2)cc1)N1CCN(c2cccc(Cl)c2)CC1 was read as HSP90 inh inactive, HCV core dimer inactive, HSF1 activator inactive, HSF1 inhib inactive, NS3 helicase inh inactive and FID counter inactive.
For CCN(CC)CCOC(=O)c1ccc(NC(=O)CCCN2C(=O)/C(=C/c3cccs3)SC2=S)cc1 the results were HSP90 inh inactive, HSF1 activator inactive, HSF1 inhib inactive, NS3 helicase inh inactive and FID counter 44.
`CCOC(=O)CN1C(=O)S/C(=C\c2ccc(-c3cccc(C(=O)O)c3C)o2)C1=O` gave HCV core dimer inactive, HSF1 activator inactive and HSF1 inhib inactive.
`COc1ccc2cc3c(N)nn(C(=O)c4ccccc4[N+](=O)[O-])c3nc2c1` gave HSP90 inh inactive, HCV core dimer inactive, HSF1 activator inactive, HSF1 inhib -53, NS3 helicase inh inactive and FID counter inactive.
`Cc1ccsc1CNC(=O)c1c(-c2ccccc2)noc1C` gave HSP90 inh inactive, HCV core dimer inactive, HSF1 activator inactive, HSF1 inhib inactive, NS3 helicase inh inactive and FID counter inactive.
